Measurements taken from ChEMBL document CHEMBL1671856, “Chemical target validation studies of aminopeptidase in malaria parasites using alpha-aminoalkylphosphonate and phosphonopeptide inhibitors” (Antimicrob Agents Chemother, 2008).

Key:
[1] = test system: Plasmodium falciparum; test: Antimalarial activity against Plasmodium falciparum 3D7 infected in O-positive human erythrocytes after 72 hrs; format: functional, organism-based; settings: 3D7, 72 h
Procedure, shortened: (§1)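 Asynchronous asexual blood-stage P. falciparum 3D7 were cultured in O+ erythrocytes and exposed to compounds for 72 h. Growth was read by the spectrophotometric parasite lactate dehydrogenase absorbance assay. IC50 values were determined graphically from dose-response curves.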

[2] = test system: Plasmodium falciparum; test: Inhibition of alanyl aminopeptidase activity in Plasmodium falciparum 3D7 at 10 uM using Ala-AMC as a substrate by spectrophotometer
Procedure, shortened: (§2)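 Cytosolic extract came from free parasites released from infected erythrocytes, then three freeze-thaw cycles and centrifugation at 12,000 x g, 4°C, 20 min. Extract (25 µg/ml final) was preincubated with 0.1 or 10 µM inhibitor in 50 mM Tris-Cl pH 8.0, with or without 1 mM CoCl2, for 15 min at 37°C. Leu-AMC or Ala-AMC (10 µM final) was added. AMC release was read over 30 min (ex 370/em 440 nm).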

[3] = target: T1, Leucine aminopeptidase (Plasmodium falciparum 3D7) (UniProt Q8IL11); test: Inhibition of leucyl aminopeptidase activity in Plasmodium falciparum 3D7 at 0.1 uM using Leu-AMC as a substrate by spectrophotometer in presence of 1 mM CoCl2
T1 sequence (whole entry): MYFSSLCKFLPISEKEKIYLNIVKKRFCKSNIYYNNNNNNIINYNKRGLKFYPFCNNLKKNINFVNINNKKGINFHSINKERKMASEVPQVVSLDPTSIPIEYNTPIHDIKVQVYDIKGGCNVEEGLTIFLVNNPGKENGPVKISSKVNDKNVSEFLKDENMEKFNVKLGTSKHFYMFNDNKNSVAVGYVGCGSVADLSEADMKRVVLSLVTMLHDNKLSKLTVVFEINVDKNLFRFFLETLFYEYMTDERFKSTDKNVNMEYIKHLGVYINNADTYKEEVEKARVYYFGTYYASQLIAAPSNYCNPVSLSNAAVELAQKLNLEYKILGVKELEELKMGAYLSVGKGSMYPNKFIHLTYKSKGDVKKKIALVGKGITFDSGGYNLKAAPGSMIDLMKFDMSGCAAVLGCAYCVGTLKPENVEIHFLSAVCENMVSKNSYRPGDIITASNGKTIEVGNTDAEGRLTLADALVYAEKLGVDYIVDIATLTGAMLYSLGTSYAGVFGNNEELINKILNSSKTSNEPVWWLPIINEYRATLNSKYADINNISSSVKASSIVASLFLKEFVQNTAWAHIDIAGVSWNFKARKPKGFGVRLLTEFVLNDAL

[4] = target: T1, Leucine aminopeptidase (Plasmodium falciparum 3D7); test: Inhibition of leucyl aminopeptidase activity in Plasmodium falciparum 3D7 at 10 uM using Leu-AMC as a substrate by spectrophotometer in presence of 1 mM CoCl2
[5] = target: T1, Leucine aminopeptidase (Plasmodium falciparum 3D7); test: Inhibition of leucyl aminopeptidase activity in Plasmodium falciparum 3D7 at 0.1 uM using Leu-AMC as a substrate by spectrophotometer; procedure, shortened: as §2
[6] = test system: Plasmodium falciparum; test: Inhibition of alanyl aminopeptidase activity in Plasmodium falciparum 3D7 at 0.1 uM using Ala-AMC as a substrate by spectrophotometer; procedure, shortened: as §2
[7] = target: T1, Leucine aminopeptidase (Plasmodium falciparum 3D7); test: Inhibition of leucyl aminopeptidase activity in Plasmodium falciparum 3D7 at 10 uM using Leu-AMC as a substrate by spectrophotometer; procedure, shortened: as §2
[8] = Inhibition of porcine kidney leucyl aminopeptidase; design: species or system Sus scrofa
[9] = target: T2, Aminopeptidase N (Sus scrofa, UniProt P15145); test: Inhibition of pig kidney microsomal aminopeptidase N
T2 sequence (P15145 whole entry): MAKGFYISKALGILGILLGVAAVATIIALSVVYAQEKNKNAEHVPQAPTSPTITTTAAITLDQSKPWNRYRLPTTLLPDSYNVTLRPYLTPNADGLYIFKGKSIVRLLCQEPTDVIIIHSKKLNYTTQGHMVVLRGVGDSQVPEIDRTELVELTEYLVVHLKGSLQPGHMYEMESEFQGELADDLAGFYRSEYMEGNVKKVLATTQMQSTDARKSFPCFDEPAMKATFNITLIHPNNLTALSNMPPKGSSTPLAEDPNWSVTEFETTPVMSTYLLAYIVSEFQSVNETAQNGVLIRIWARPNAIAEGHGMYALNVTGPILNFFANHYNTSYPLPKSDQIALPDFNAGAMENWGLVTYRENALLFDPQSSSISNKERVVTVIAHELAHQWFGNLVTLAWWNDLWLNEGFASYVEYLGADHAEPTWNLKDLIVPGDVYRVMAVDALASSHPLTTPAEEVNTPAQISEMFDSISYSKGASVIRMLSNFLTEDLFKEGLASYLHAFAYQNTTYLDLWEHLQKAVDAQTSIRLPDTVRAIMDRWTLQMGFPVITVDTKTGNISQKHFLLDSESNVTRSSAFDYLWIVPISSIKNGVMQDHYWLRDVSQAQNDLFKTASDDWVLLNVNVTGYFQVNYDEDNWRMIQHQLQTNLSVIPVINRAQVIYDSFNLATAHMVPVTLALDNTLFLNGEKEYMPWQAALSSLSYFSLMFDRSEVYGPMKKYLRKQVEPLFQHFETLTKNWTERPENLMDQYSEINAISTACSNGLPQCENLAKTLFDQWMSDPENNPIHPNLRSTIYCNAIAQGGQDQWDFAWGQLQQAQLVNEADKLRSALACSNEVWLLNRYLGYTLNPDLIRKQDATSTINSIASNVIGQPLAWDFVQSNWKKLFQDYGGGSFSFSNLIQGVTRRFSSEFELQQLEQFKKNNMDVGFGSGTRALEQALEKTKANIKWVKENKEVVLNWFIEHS

[10] = test system: Plasmodium falciparum; test: Antimalarial activity against Plasmodium falciparum 3D7 infected in O-positive human erythrocytes assessed as growth inhibition by LDH assay; format: functional; procedure, shortened: as §1
[11] = target: T1, Leucine aminopeptidase (Plasmodium falciparum 3D7); test: Inhibition of leucyl aminopeptidase activity in Plasmodium falciparum 3D7 harboring tPfAP-M17 gene at 0.1 uM using Leu-AMC as a substrate by spectrophotometer in presence of 1 mM CoCl2

Row | SMILES | IC50 [1] [µM] | inhibition [7] [%] | inhibition (INH) [10] [%] | other results
1 | CC(CCNC(=O)C(N)Cc1ccccc1)P(=O)(O)O (stereo unspecified) | 135 | 4 | – | inhibition at 10 µM [2]: 0%; inhibition [3]: 1%; inhibition [4]: 0%; inhibition [5]: 0%; inhibition at 0.1 µM [6]: 0%
2 | N[C@@H](C1CCCCC1)P(=O)(O)O | 54 | 12 | – | inhibition at 10 µM [2]: 8%; inhibition [3]: 50%; inhibition [4]: 67%; Ki [8]: 7.89 µM; inhibition [5]: 0%; inhibition at 0.1 µM [6]: 2%; Ki [9]: 161 µM
3 | NC(c1ccc2ccccc2c1)C(O)P(=O)(O)O (stereo unspecified) | > 128 | 17 | 11 | –
4 | CCC(CC)[C@H](N)P(=O)(O)O | > 256 | 10 | 15 | –
5 | CC(C)C[C@H](N)[C@@H](N)P(=O)(O)O | > 256 | 6 | 14 | –
6 | Cl.NC(Cc1ccccc1)C(=O)NCCC(O)P(=O)(O)O (stereo unspecified) | > 256 | 9 | 10 | –
7 | CC(C)C(NC(=O)C(N)Cc1ccccc1)P(=O)(O)O (stereo unspecified) | > 256 | 12 | 7 | –
8 | N[C@H](C1CCCCC1)P(=O)(O)O | > 256 | 8 | 7 | Ki [8]: 6.96 µM; Ki [9]: > 2000 µM
9 | CCC(C)C(N)C(O)P(=O)(O)O (stereo unspecified) | > 256 | 5 | 1 | –
10 | CCC(CC)[C@@H](N)P(=O)(O)O | > 256 | 6 | 0 | –
11 | NC(c1ccccc1)C(O)P(=O)(O)O (stereo unspecified) | > 256 | 5 | 0 | –
12 | CC(C)C[C@@H](N)P(=O)(O)O | > 256 | 2 | 1 | Ki [9]: 53 µM
13 | NC(CCc1ccccc1)P(=O)(O)O (racemic) | 22 | 93 | – | inhibition at 10 µM [2]: 95%; inhibition [3]: 41%; inhibition [4]: 92%; inhibition [11]: 27%; Ki [8]: 0.14 µM; inhibition [5]: 15%; inhibition at 0.1 µM [6]: 15%
14 | NC(CCc1ccccc1)P(=O)(O)Oc1ccccc1 (racemic) | 25 | 90 | – | inhibition at 10 µM [2]: 92%; inhibition [3]: 19%; inhibition [4]: 73%; inhibition [5]: 8%; inhibition at 0.1 µM [6]: 12%
15 | COc1ccc(C(N)P(=O)(O)O)cc1O (racemic) | 65 | 39 | – | inhibition at 10 µM [2]: 43%; inhibition [3]: 46%; inhibition [4]: 71%; inhibition [5]: 5%; inhibition at 0.1 µM [6]: 0%
16 | NC(CC1CCCCC1)P(=O)(O)O (racemic) | 119 | 27 | – | inhibition at 10 µM [2]: 20%; inhibition [3]: 21%; inhibition [4]: 69%; Ki [8]: 0.75 µM; inhibition [5]: 3%; inhibition at 0.1 µM [6]: 0%; Ki [9]: 54.7 µM
17 | COc1ccc(C(N)P(=O)(O)O)cc1OC (racemic) | 53 | 71 | – | inhibition at 10 µM [2]: 76%; inhibition [3]: 20%; inhibition [4]: 70%; inhibition [5]: 6%; inhibition at 0.1 µM [6]: 0%
18 | COc1ccc(C(N)P(=O)(O)O)cc1 (racemic) | 57 | 43 | – | inhibition at 10 µM [2]: 52%; inhibition [3]: 38%; inhibition [4]: 73%; inhibition [5]: 2%; inhibition at 0.1 µM [6]: 2%
19 | NC(c1cccc(O)c1)P(=O)(O)O (racemic) | > 256 | 6 | 34 | –
20 | NC(CC1CCCC1)P(=O)(O)O (racemic) | > 256 | 37 | 17 | –

Row | SMILES | IC50 [1] [µM] | inhibition [7] [%] | inhibition (INH) [10] [%] | other results
21 | NC(c1ccc(O)cc1)P(=O)(O)O (racemic) | > 256 | 8 | 14 | –
22 | NC(C1CCC1)P(=O)(O)O (racemic) | > 256 | 6 | 8 | –
23 | NC(c1ccc(O)c(O)c1)P(=O)(O)O (racemic) | > 256 | 7 | 5 | –
24 | NC(Cc1ccc(O)cc1)P(=O)(O)O (racemic) | > 256 | 8 | 1 | –
25 | NC(C1CC1)P(=O)(O)O (racemic) | > 256 | 6 | 0 | –
26 | CCC(C)C(N)P(=O)(O)O (stereo in doubt; D28) [listing 1 of 2 here] | > 256 | – | 22 | –
27 | CCC(C)C(N)P(=O)(O)O (stereo in doubt; D28) [listing 2 of 2 here] | – | 9 | – | –
28 | CCC(C)C(N)P(=O)(O)O (stereo in doubt; D29) [listing 1 of 2 here] | – | – | 0 | –
29 | CCC(C)C(N)P(=O)(O)O (stereo in doubt; D29) [listing 2 of 2 here] | – | 9 | – | –
30 | CCCC(C)C(N)P(=O)(O)O (stereo in doubt; D30) [listing 1 of 2 here] | > 256 | – | 14 | –
31 | CCCC(C)C(N)P(=O)(O)O (stereo in doubt; D30) [listing 2 of 2 here] | – | 11 | – | –
32 | CCCC(C)C(N)P(=O)(O)O (stereo in doubt; D31) [listing 1 of 2 here] | – | – | 2 | –
33 | CCCC(C)C(N)P(=O)(O)O (stereo in doubt; D31) [listing 2 of 2 here] | – | 3 | – | –
34 | CCCCC(CC)C(N)P(=O)(O)O (stereo in doubt; D32) [listing 1 of 2 here] | – | – | 0 | –
35 | CCCCC(CC)C(N)P(=O)(O)O (stereo in doubt; D32) [listing 2 of 2 here] | – | 1 | – | –
36 | CCCCC(CC)C(N)P(=O)(O)O (stereo in doubt; D33) [listing 1 of 2 here] | > 256 | – | 17 | –
37 | CCCCC(CC)C(N)P(=O)(O)O (stereo in doubt; D33) [listing 2 of 2 here] | – | 11 | – | –
38 | CC(C)C[C@H](N)P(=O)(O)O [LEUCINE PHOSPHONIC ACID] | > 128 | 15 | 30 | inhibition at 10 µM [2]: 24%; inhibition [3]: 9%; inhibition [4]: 52%; inhibition [5]: 0%; inhibition at 0.1 µM [6]: 0%
39 | CC(C)C[C@H](NC(=O)[C@@H](O)[C@H](N)Cc1ccccc1)C(=O)O [UBENIMEX] | – | 98 | – | inhibition at 10 µM [2]: 97%; inhibition [3]: 6%; inhibition [4]: 93%; inhibition [11]: 47%; inhibition [5]: 33%; inhibition at 0.1 µM [6]: 29%
